This is an account of results in ChEMBL document CHEMBL5053485, “Targeting Acute Myelogenous Leukemia Using Potent Human Dihydroorotate Dehydrogenase Inhibitors Based on the 2-Hydroxypyrazolo[1,5-a]pyridine Scaffold: SAR of the Biphenyl Moiety” (J Med Chem, 2021).

Calls of active or inactive are those of the source. The calls are words filed in the database; no cut-off is given here.

What is called logD is the decadic logarithm of the distribution of all forms, ionised or not, between an organic phase and buffer at a given pH. As usually defined, the solubility is how much of the substance goes into solution per volume. Lower therefore signals a poorly soluble substance.

Data set [1] has as its system THP-1. Description: Induction of cell differentiation in human THP-1 cells assessed as CD14 expression at 1 uM after 3 days by flow cytometric analysis. Type of data set: functional, cell-based. The note with it: time 3.0 day. A general note: Flow cytometry measures light scatter and fluorescence of single cells or particles in a stream.
In data set [2] the test system is THP-1. Description: Induction of apoptosis in human THP-1 cells at 1 uM after 3 days by Annexin-V-FITC staining based flow cytometry relative to control. The following applies: time 3.0 day. Type of data set: functional, cell-based. The gist of the method:
(§1)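 After 3 days, annexin V-FITC was read by flow cytometry. Significance versus DMSO used two-tailed paired t tests (P < 0.05). The assay was also run with 100 μM uridine.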

A short description of data set [3]: n-Octanol/PBS partition coefficient, logD of the compound at pH 7.4 incubated for 20 mins by shake flask method. Type of data set: physicochemical.
Data set [4] relates to THP-1. Description: Induction of apoptosis in human THP-1 cells at 0.1 uM after 3 days by Annexin-V-FITC staining based flow cytometry relative to control. Type of data set: functional, cell-based. The note with it: time 3.0 day. In a few lines:
as §1

Data set [5] relates to THP-1. Description: Induction of cell differentiation in human THP-1 cells assessed as CD14 expression at 0.1 uM after 3 days by flow cytometric analysis. In kind it is functional, cell-based. The note with it: time 3.0 day.
The subject of data set [6] is Jurkat. Kind of data set: Cytotoxicity against human Jurkat cells assessed as concentration required to induce more than 30% cytotoxicity incubated for 3 days by CSFE dye based assay. In kind it is cell-based. The note with it: 72 h, time 3 day.
The nature of data set [7]: Protein binding in human serum at 50 uM after 1 hr by RP-UHPLC method. In kind it is ADME, cell-free. The following applies: read-out: PB (converted).
Data set [8] can be described thus: Solubility of compound in PBS at pH 7.4 after 24 hrs by UHPLC analysis. In kind it is physicochemical.
The nature of data set [9]: Metabolic stability in Sprague-Dawley rat liver microsomes assessed as parent compound remaining after 30 mins. Type of data set: ADME, Microsome. The following applies: 0.5 h. The gist of the method: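 The regenerating system contained MgCl₂, NADP⁺, Glu6P and G6PDH. Controls were heat-inactivated microsomes and no regenerating system. Samples taken at 0–120 min were quenched in cold acetonitrile and analysed by HPLC–HRMS.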

For the compound `O=C(Nc1c(F)c(F)c(-c2cccc(O)c2)c(F)c1F)c1c(O)nn2ccccc12`, the outcome in [1] and in data set [2] was inactive.
`Cc1c(-c2ccc(-c3ccccc3F)cc2)nc2ccc(F)cc2c1C(=O)O` [BREQUINAR] displayed a logD at 20 min in data set [3] of 1.83.
For `O=C(Nc1c(F)c(F)c(-c2cccc(F)c2)c(F)c1F)c1c(O)nn2ccccc12`, the result in data set [4] and in data set [5] was Active. Besides, the logD at 20 min in data set [3] came out at 2.09.
Turning to `O=C(Nc1c(F)c(F)c(-c2cccnc2)c(F)c1F)c1c(O)nn2ccccc12`, the result in [1] and in [2] was inactive.
On to `O=C(Nc1c(F)c(F)c(-c2cccc(C(F)(F)F)c2)c(F)c1F)c1c(O)nn2ccccc12`, for which the outcome in [4] and in data set [5] was Active. Also, the Activity in data set [6] was more than 100 µM.
Regarding `CCn1c(CO)nn(-c2cc(O[C@@H](C)C(F)(F)F)c(C(=O)Nc3c(F)cccc3Cl)cc2F)c1=O`, the fraction unbound at 1 h, 50 µM in data set [7] is 0.099. In [8], this compound came in with a solubility at 24 h of less than 1 µM. For the same compound, in data set [3], the logD at 20 min was found to be 2.7.
Consider `COc1cccc(-c2cc(F)c(Nc3ncccc3C(=O)O)c(F)c2)c1` [ASLAN-003], for which the fraction unbound at 1 h, 50 µM in [7] was less than 0.01.
For `CCCOc1cccc(-c2c(F)c(F)c(NC(=O)c3c(O)nn4ccccc34)c(F)c2F)c1`, the result in data set [4] and in data set [5] was Active. In [6], the Activity is more than 100 µM. In addition, in [9], the Stability result is reported as “Unstable”.
With `O=C(Nc1c(F)c(F)c(-c2ccnc(C(F)(F)F)c2)c(F)c1F)c1c(O)nn2ccccc12`, the result in data set [1] and in data set [2] was inactive.
`O=C(Nc1c(F)c(F)c(N2CCOCC2)c(F)c1F)c1c(O)nn2ccccc12`: the result in data set [1] and in [2] was inactive.
On to `O=C(Nc1c(F)c(F)c(-c2ccccc2)c(F)c1F)c1c(O)nn2c1CCCC2`, for which, in data set [8], the solubility at 24 h is less than 6 µM.
For `O=C(Nc1c(F)c(F)c(-c2cccc(OC(F)(F)F)c2)c(F)c1F)c1c(O)nn2ccccc12`, the result in [4] and in data set [5] was Active. The Activity in data set [6] was more than 100 µM.
Consider `COc1cccc(-c2c(F)c(F)c(NC(=O)c3c(O)nn4ccccc34)c(F)c2F)c1`, for which the result in data set [4] and in [5] was Active.
In data set [8], `O=C(Nc1c(F)c(F)c(-c2ccccc2)c(F)c1F)c1c(O)nn2c(Cl)cccc12` had a solubility at 24 h of less than 6 µM.
